Most compounds without a hit are left out; they make up all but 2.1% or so of the library.
Tb hexokinase: Trypanosoma brucei hexokinase 1 inhibitors, primary screen, biochemical, G6PDH-coupled NADH absorbance, MLSCN library. hexokinase 1 [Trypanosoma brucei]. recombinant TbHK1, G6PDH-coupled NADH A340. inhibition, % at 10 µM. actives 0.11% (n = 220,000);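 active means inhibition of 50% or more in the single-dose primary screen; inactive means inhibition below 50%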
RanGTP-Impb inh: inhibitors of RanGTP-importin-beta interaction, primary screen, biochemical, FRET, CFP-Ran, YFP-importin-beta, homogeneous. actives 1.1% (n = 300,000). inhibition, % (no concentration beside the values). AID 2216, 2009. cell-free CFP-Ran/YFP-importin-beta FRET ratio;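 active means more than half of the replicate wells show a fall in the fluorescence ratio signal beyond about 16%, limit read from the data, passing the limit was not always enough; inconclusive means exactly half of the replicate wells pass the set limit; inactive means fewer than half of replicates pass the limit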;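 further: 0% = DMSO wells and 100% = Ran loaded with GDP instead of GTP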
Runt-SMMHC FRET: inhibitors of RUNX1 Runt–CBFb-SMMHC binding, primary screen, biochemical, FRET, Cerulean-Runt, Venus-CBFb-SMMHC, uHTS; Cerulean-Runt/Venus-CBFb-SMMHC FRET ratio 530/480, 1 h; actives 0.74% (n = 220,000); inhibition, % at 20 µM;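 active means mean inhibition across duplicate retests at 20 µM reaching about 50%, limit read from the data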;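 further: 0% = DMSO wells and 100% = wells with excess untagged CBFb-SMMHC; inhibitors lower the FRET ratio by blocking Runt binding to CBFb-SMMHC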
p97 ATPase inh: inhibitors of human p97 ATPase, primary screen, biochemical; inhibition, % at 8 µM; actives 0.42% (n = 220,000); recombinant p97 ATPase, Kinase-Glo ATP luminescence, 3 h; in the data active means inhibition above about 15%;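 further: 0% = DMSO vehicle and 100% = wells lacking enzyme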
Target sequence (P55072 whole entry, looked up): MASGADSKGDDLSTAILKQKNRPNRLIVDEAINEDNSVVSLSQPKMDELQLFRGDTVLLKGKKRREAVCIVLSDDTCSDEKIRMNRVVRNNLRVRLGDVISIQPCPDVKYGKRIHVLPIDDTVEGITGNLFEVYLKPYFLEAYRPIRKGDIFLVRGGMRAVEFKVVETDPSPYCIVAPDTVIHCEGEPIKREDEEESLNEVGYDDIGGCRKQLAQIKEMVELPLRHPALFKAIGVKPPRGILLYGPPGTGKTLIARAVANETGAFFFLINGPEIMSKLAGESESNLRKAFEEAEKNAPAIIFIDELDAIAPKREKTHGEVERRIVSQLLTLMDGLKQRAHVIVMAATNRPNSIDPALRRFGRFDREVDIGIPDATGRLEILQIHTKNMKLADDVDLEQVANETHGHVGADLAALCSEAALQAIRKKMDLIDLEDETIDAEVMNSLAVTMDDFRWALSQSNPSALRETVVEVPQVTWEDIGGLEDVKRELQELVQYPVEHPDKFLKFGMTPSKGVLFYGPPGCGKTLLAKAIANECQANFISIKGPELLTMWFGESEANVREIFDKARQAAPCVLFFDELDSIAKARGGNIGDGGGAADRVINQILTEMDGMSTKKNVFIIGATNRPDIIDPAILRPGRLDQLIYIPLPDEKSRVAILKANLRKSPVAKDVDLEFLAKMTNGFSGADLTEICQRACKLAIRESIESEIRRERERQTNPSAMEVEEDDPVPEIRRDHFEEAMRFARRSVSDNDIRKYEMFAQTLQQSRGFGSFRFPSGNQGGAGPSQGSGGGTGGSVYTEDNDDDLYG
Runt-CBFb FRET: inhibitors of RUNX1 Runt–CBFb binding, primary screen, biochemical, FRET, Cerulean-Runt, Venus-CBFb, uHTS; Cerulean-Runt/Venus-CBFb FRET ratio 530/480, 1 h; AID 1496, 2009; inhibition, % at 20 µM; Runt-related transcription factor 1 (Homo sapiens) + Core-binding factor subunit beta …; actives 0.46% (n = 220,000);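 active means inhibition over about 50% at 20 µM in the single-dose screen, limit read from the data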;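 further: 0% = DMSO wells and 100% = excess unlabeled CBFb competitor control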
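Buffer or medium: Tris pH 7.5 buffer with BSA. Assay system: Cerulean-labeled Runt domain protein. Amount: each fluorescent fusion protein 100 nM. Read-out basis: loss of energy transfer signal. Incubation: 1 h compound exposure, room temperature. Probe or stimulus: Venus-CBFb binding partner, 100 nM. Detection: FRET, excitation 422 nm, emission at 530 and 480 nm.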
Hck-Nef inh: inhibitors of Nef-activated human Hck kinase, primary screen, biochemical, Z-Lyte FRET, 384-well, Hck-YEEI; Tyrosine-protein kinase HCK (Homo sapiens), P08631; Recombinant Hck-YEEI plus Nef, Z-Lyte FRET kinase assay; inhibition, % at 20 µM; actives 0.68% (n = 220,000); AID 463187, 2010;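 active means Hck-Nef kinase inhibition above about 50%, limit read from the data; inactive means inhibition below that limit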;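 further: 0% = DMSO with Hck plus Nef and 100% = Hck alone without Nef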
Hck Nef conf: retest of Hck:Nef kinase inhibitor hits, confirmation, biochemical, Z-Lyte FRET, 384-well, p-Tyr peptide counterscreen; shares compounds with Hck-Nef inh; Recombinant Hck-YEEI:Nef, Z-Lyte FRET kinase assay; calls only at 10 µM; actives 28% (n = 1,300);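 active means average inhibition of at least 50%, with Z-scores no higher than 3 in both the phospho-tyrosine peptide and fluorescence counterscreens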
* hit, by the source's call; i = inactive; ? = inconclusive; . = no result given; + = active, no number.

SMILES | Tb hexokinase | RanGTP-Impb inh | Runt-SMMHC FRET | p97 ATPase inh | Runt-CBFb FRET | Hck-Nef inh | Hck Nef conf
CC(C)N1CC=C2C(C#N)=C(N)C(C#N)(C#N)[C@H](c3ccoc3)[C@H]2C1 | -8 | 55* | 60* | 4 | 49 | 19 | .
CC1=CC(C)[C@H](/C=N/n2c(=O)[nH]c3c([nH]c4ccc(Br)cc43)c2=O)C(C)C1 (stereo partly specified) | 8 | -55 | 4 | 4 | . | 61* | i
COc1ccc(CCn2c(=S)[nH]c3cc(C(=O)NCc4ccco4)ccc3c2=O)cc1OC | -9 | -4 | -3 | -1 | 1 | 75* | +
O=C1CC2(CCN(C(=O)c3ccc(Br)cc3)CC2)Oc2ccccc21 | . | 6 | . | . | . | . | .
COc1ccc(N=C2NC(=O)/C(=C\c3ccco3)S2)cc1 | 0 | -4 | -20 | 1 | -1 | 61* | i
CC(C)(C)CC(C)(C)c1ccc(OCC(=O)N/N=C/c2ccc(S(=O)(=O)O)o2)cc1 | 21 | 1 | -5 | 1 | 5 | 57* | +
C=CCn1c(SCC(=O)Nc2sccc2C#N)nc2sc(C)c(C)c2c1=O | -23 | 4 | 4 | 0 | 0 | 63* | +
Cc1csc2nc(NC(=O)c3ccccc3)sc(=O)c12 | -27 | 0 | 6 | 12 | 4 | 1 | .
COC(=O)[C@@H](NC(=O)Nc1cccc(OC)c1)C(C)C | 1 | -4 | -5 | 6 | -2 | 1 | .
CCn1nc(C(=O)OCC(=O)N2CC(=O)Nc3ccccc32)c2ccccc2c1=O | -3 | 0 | -2 | 0 | -1 | 0 | .
CCOc1ccccc1NC(=O)CSc1nnc2c(CC)c(C)nc(N)n12 | -4 | -1 | 3 | 9 | 3 | 1 | .
O=C(c1cnn(C(=O)COc2ccc(Cl)cc2)c1)c1ccccc1O | 3 | 2 | 2 | 4 | -2 | 50* | +
CC1CCC2(CC1)NC(=O)N(CC(=O)Nc1sc3c(c1C(N)=O)CCC3)C2=O (stereo unspecified) | -5 | 2 | -5 | 9 | 2 | 64* | +
Cc1ccc(Oc2ccc(-c3nc(N)nc(N)n3)cc2)cc1C | 2 | -2 | -7 | 0 | -12 | 76* | i
O=C(NCCCN1CCOCC1)c1ccc(CNS(=O)(=O)c2ccc(F)cc2)cc1 | 1 | 10 | -3 | 5 | 1 | 2 | .
CC(C)C(NC(=O)c1cccs1)C(=O)NC1CCCCC1 (stereo unspecified) | . | 2 | . | . | . | . | .
CCOC(=O)c1cc(C(=O)OCC)c2cccc(C)n2c1=O | -28 | 36* | 60 | 0 | 19 | 33 | .
CCOC(=O)c1c(NC(=S)Nc2ccccc2)sc2c1CCN(CCc1ccccc1)C2 | 4 | . | 86 | 3 | 94* | 10 | .
CCCSc1nc(N)c2c3c(sc2n1)CN(C)CC3 | -30 | 9 | 38 | 1 | 6 | 9 | .
CCOC(=O)c1cc2c(=O)n3cccc(C)c3nc2n(CC(C)C)c1=NC(=O)c1ccco1 | -15 | 164* | 88* | 4 | 10 | + | i
O=C(CSc1nc2[nH]ncc2c(=O)[nH]1)Nc1ccc(Cl)cc1 | . | 2 | . | . | . | . | .
O=C(O)c1nn(CC(=O)N2CCC(Cc3ccccc3)CC2)c(=O)c2ccccc12 | . | 4 | . | . | . | . | .
COC(=O)c1sccc1NC(=O)c1cc(C)on1 | -1 | 1 | -4 | 1 | 0 | 6 | .
CC(=O)c1cc2ccc(O)cc2oc1=O | -9 | 148* | 81* | 2 | 10 | + | .
O=C(Nc1cccc(S(=O)(=O)NC2=NCCCCC2)c1)c1cc(-c2ccco2)nc2ccccc12 | 16 | -5 | -12 | -8 | 28 | 93* | +
SMILES | Tb hexokinase | RanGTP-Impb inh | Runt-SMMHC FRET | p97 ATPase inh | Runt-CBFb FRET | Hck-Nef inh | Hck Nef conf
COC(=O)c1c(C)[nH]c(C=O)c1-c1ccccc1 | -4 | 5 | 2 | 1 | 0 | 18 | .
O=C(COC(=O)Cc1ccc(S(=O)(=O)N2CCOCC2)s1)NCc1ccc(Cl)cc1 | -1 | 1 | 0 | 3 | -1 | 4 | .
N#CC1=C(N)Oc2cc(N)ccc2C1c1cc(Br)cs1 (stereo unspecified) | . | -9 | . | . | . | . | .
CCOC(=O)Cc1csc(NC(=O)COc2ccc(C)c(C)c2)n1 | 1 | -1 | . | 1 | . | 53* | i
Cc1ccc(C(=O)Nc2nnc(CC(=O)N/N=C/c3ccc(O)c(O)c3)s2)cc1 | . | 4 | . | . | . | . | .
COc1cc(-c2nc(-c3ccc4c(c3)-c3ccccc3S4(=O)=O)c(-c3ccccc3)[nH]2)cc(OC)c1OC | -4 | -7 | -108 | 5 | -53 | -26 | .
CCOC(=O)c1cc2c(=O)n3cccc(C)c3nc2n(Cc2ccco2)c1=NC(=O)c1ccccc1 | -17 | 106* | . | -1 | 93* | 5 | .
O=C(CSc1ncn[nH]1)Nc1ccc2c(c1)CCC2 | 6 | -3 | 3 | 5 | -2 | 5 | .
O=C(O)COc1ccccc1/C=N/Nc1ccc(S(=O)(=O)Nc2ccc(Cl)cc2)cc1[N+](=O)[O-] | -9 | 0 | -17 | 0 | -11 | 104* | i
CC(Oc1ccc(-n2cnnn2)cc1)C(=O)O (stereo unspecified) | -2 | -2 | -5 | 2 | 1 | 75* | i
COC1=CC2(O)CCCC2=CC1=O (stereo unspecified) | . | 2 | . | . | . | . | .
CCN(CC)c1ccc(/C=N/N2CCN(Cc3ccccc3)CC2)cc1 | -26 | 1 | 12 | -4 | 2 | 57* | i
CC(=O)NC(Cc1ccc(F)cc1)C(=O)NC1CCN(C(=O)Nc2cccc(C)c2)CC1 (stereo unspecified) | . | -1 | . | . | . | . | .

Screening data as filed in PubChem.
